An excerpt weighted towards active compounds, which were near 4.9% of everything screened.
STAT1 blocker: STAT1 signaling inhibitors, primary screen, cell-based, HTS, luciferase reporter | NIH 3T3 STAT1-luciferase reporter, IFN-gamma, luminescence | inhibition, % at 5.5 µM | 200,000 tested, 0.35% active | AID 920, 2007;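 active means inhibition above a set limit, the mean inhibition across all tested compounds plus 3 SD, cut at about 34% in these data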;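 further: 0% = IFN-gamma with DMSO and 100% = IFN-gamma with 300 µM nifuroxazide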
NF-kB neuron act: activators of NF-kB expression in neurons, primary screen, cell-based, HTS | AID 1239, 2008 | 190,000 tested, 1.6% active | human neuronal cells, NF-kB reporter expression; hits give high values | fold change at 12.5 µM; in the data active means fold change above about 3.3
STAT3 inh: IL-6 driven STAT3 reporter inhibitors, primary screen, U3A cells, luciferase, luminescence, MLSCN library | IL-6 STAT3-luciferase reporter; host cell line lacks STAT1 | inhibition, % at 5.5 µM | 190,000 tested, 0.89% active;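 active means inhibition above the mean inhibition across all screened compounds plus 3 SD, cut at about 44% in these data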;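 further: 0% = DMSO only wells and 100% = 100 µM nifuroxazide control wells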
APP 5'UTR act: activators of APP 5'UTR luciferase reporter, primary screen, SH-SY5Y cells | SH-SY5Y APP 5'UTR luciferase reporter, luminescence; zero percent = DMSO vehicle wells | activation, % at 2 µM | 190,000 tested, 1% active | AID 1276, 2008;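 active means activation above a set limit, based on mean plus 3 SD of controls, cut at about 140% in these data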
STAT3 activator: IL-6 driven STAT3 reporter potentiators, primary screen, U3A cells, luciferase, luminescence, MLSCN library; IL-6 STAT3-luciferase reporter; 100% = signal with IL-6 EC80 alone; activation (% of control), % at 5.6 µM; 190,000 tested, 0.91% active; AID 871, 2007;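 active means activation above the screen-wide mean of compound activation plus 3 SD, cut at about 130% in these data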;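 further: 0% = background luminescence of wells with medium and substrate only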
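Detection: reporter luminescence signal / Assay system: STAT1-lacking human U3A cells, STAT3 luciferase reporter / Incubation: compound pre-incubation 1 h before IL-6, then 6 h stimulation at 37 °C / Control set: IL-6-only high control / Read-out: % activation relative to IL-6 control / Probe or stimulus: Interleukin-6, 33 ng/mL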
STAT1 act: STAT1 signaling activators, primary screen, cell-based, HTS, luciferase reporter | NIH 3T3 STAT1-luciferase reporter, IFN-gamma, luminescence; 100% = IFN-gamma alone, no compound | activation (% of control), % at 5.5 µM | 200,000 tested, 2.6% active | AID 932, 2007;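 active means activation above the screen-wide mean activation plus 3 SD, cut at about 130% in these data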;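 further: raw ratio to IFN-gamma control signal so 100% means no change and 0% no light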
Numbers without * were called inactive.

Results for CCc1nnc(NC(=O)CCC(=O)NC2CCCc3ccccc32)s1 (stereo not drawn) ?
STAT1 blocker: 0; NF-kB neuron act: 1.2; STAT3 inh: 1; APP 5'UTR act: 7; STAT3 activator: 97; STAT1 act: 100

Results for Cc1cc(=O)n2[nH]c(-c3ccc(Cl)cc3)cc2n1 ?
STAT1 blocker: -47; NF-kB neuron act: 2.7; STAT3 inh: -4; APP 5'UTR act: 24; STAT3 activator: 107; STAT1 act: 143*

What do the screens show for `CC(C)NCCCCOc1ccc(Br)cc1Cl`?
STAT1 blocker: -2; NF-kB neuron act: 1; STAT3 inh: 8; APP 5'UTR act: 12; STAT3 activator: 99; STAT1 act: 99

Results for C=CCSC(=C(C#N)C#N)c1cc2c([nH]1)CCCC2 ?
STAT1 blocker: 6; NF-kB neuron act: 7.3*; STAT3 inh: 17; APP 5'UTR act: 16; STAT3 activator: 87; STAT1 act: 95

How did CCOC(=O)C1=C(CSc2nc(CC)c(C)cc2C#N)OC(N)=C(C#N)C1c1ccccc1 (stereo not drawn) do in these assays?
STAT1 blocker: 14; NF-kB neuron act: 0.96; STAT3 inh: 4; APP 5'UTR act: 11; STAT3 activator: 102; STAT1 act: 87

Results for CCc1nnc(N2C(=O)c3ccc(Oc4ccc([N+](=O)[O-])cc4)cc3C2=O)s1 ?
STAT1 blocker: 3; NF-kB neuron act: 1.1; STAT3 inh: -11; APP 5'UTR act: 24; STAT3 activator: 108; STAT1 act: 97

What do the screens show for `COCc1cc(C)nc(SCc2nc3ccccc3c(=O)[nH]2)c1C#N`?
STAT1 blocker: -12; NF-kB neuron act: 1.3; STAT3 inh: 14; APP 5'UTR act: 8; STAT3 activator: 93; STAT1 act: 112

What do the screens show for `COc1ccc2c(c1)C=C(CN1CCN(C3CCCC3)C(CCO)C1)CO2` (stereo not drawn)?
STAT1 blocker: 1; NF-kB neuron act: 1.1; STAT3 inh: 14; APP 5'UTR act: 25; STAT3 activator: 91; STAT1 act: 97

Results for Clc1ccc(Nc2ncnc3c2cnn3-c2ccccc2)cc1 ?
STAT1 blocker: -25; NF-kB neuron act: 2.4; STAT3 inh: 4; APP 5'UTR act: 51; STAT3 activator: 96; STAT1 act: 125

What do the screens show for `Cc1cc(C)nc(NS(=O)(=O)c2ccc(N/C=C/C(=O)c3ccc(Cl)c(Cl)c3)cc2)n1`?
STAT1 blocker: -5; NF-kB neuron act: 1.2; STAT3 inh: 8; APP 5'UTR act: -4; STAT3 activator: 96; STAT1 act: 105

How did O=c1oc2ccccc2cc1-c1ccccc1 do in these assays?
STAT1 blocker: -32; NF-kB neuron act: 1.7; STAT3 inh: 7; APP 5'UTR act: 44; STAT3 activator: 98; STAT1 act: 127

Results for CCCOc1ccc(-c2cn3ccccc3n2)cc1[N+](=O)[O-] ?
STAT1 blocker: -22; NF-kB neuron act: 4.1*; STAT3 inh: 22; APP 5'UTR act: 142*; STAT3 activator: 85; STAT1 act: 120

What do the screens show for `COc1ccc(/C=C/C(=O)c2ccccc2O)cc1`?
STAT1 blocker: -14; NF-kB neuron act: 5*; STAT3 inh: -7; APP 5'UTR act: 62; STAT3 activator: 103; STAT1 act: 113

What do the screens show for `CCCCC(=O)Nc1sc2c(c1C(=O)OCC)CCC(C=O)=C2Cl`?
STAT1 blocker: 4; NF-kB neuron act: 0.54; STAT3 inh: 5; APP 5'UTR act: 16; STAT3 activator: 102; STAT1 act: 97

What do the screens show for `CC(=O)c1cccc(NC(=O)C2C3C=CC(C3)C2C(=O)O)c1` (stereo not drawn)?
STAT1 blocker: 0; NF-kB neuron act: 1.1; STAT3 inh: 2; APP 5'UTR act: -1; STAT3 activator: 100; STAT1 act: 98

How did CC(C)Oc1ccccc1C1CC(=O)Nc2cc3c(cc21)OCCO3 (stereo not drawn) do in these assays?
STAT1 blocker: 11; NF-kB neuron act: 3.9*; STAT3 inh: -12; APP 5'UTR act: -95; STAT3 activator: 110; STAT1 act: 90

Results for COc1ccc(/C=C/C(=O)OCC(=O)Nc2ccc(C)cc2)cc1S(=O)(=O)N1CCOCC1 ?
STAT1 blocker: 9; NF-kB neuron act: 1.1; STAT3 inh: 6; APP 5'UTR act: -17; STAT3 activator: 97; STAT1 act: 92

How did CCCCSc1ncc(C(=O)OCC)c(N)n1 do in these assays?
STAT1 blocker: -42; NF-kB neuron act: 6.8*; STAT3 inh: 4; APP 5'UTR act: 164*; STAT3 activator: 98; STAT1 act: 139*

How did CCn1ncc(C2=NOC(C(=O)NCc3ccc(Cl)cc3)C2)c1C (stereo not drawn) do in these assays?
STAT1 blocker: -7; NF-kB neuron act: 2.1; STAT3 inh: -9; APP 5'UTR act: -49; STAT3 activator: 113; STAT1 act: 108

What do the screens show for `Cc1nn(-c2ccccc2)c(N2CCCC2)c1/C=N/NC(=S)Nc1ccccc1F`?
STAT1 blocker: -32; NF-kB neuron act: 0.4; STAT3 inh: 2; APP 5'UTR act: 94; STAT3 activator: 95; STAT1 act: 129*

How did CCOc1ccccc1CNCc1ccc(C(=O)O)cc1 do in these assays?
STAT1 blocker: 4; NF-kB neuron act: 0.95; STAT3 inh: 9; APP 5'UTR act: 0; STAT3 activator: 100; STAT1 act: 97

What do the screens show for `CCCc1cc(=O)n2[nH]c(-c3ccccc3)cc2n1`?
STAT1 blocker: -37; NF-kB neuron act: 2.6; STAT3 inh: -19; APP 5'UTR act: 61; STAT3 activator: 122; STAT1 act: 134*

Results for C=CCN1C(=O)CSC1=Nc1ccc(O)cc1 ?
STAT1 blocker: 4; NF-kB neuron act: 3.4*; STAT3 inh: 0; APP 5'UTR act: 1; STAT3 activator: 100; STAT1 act: 97

Results for O=C(CCSc1ccc(Cl)cc1)Nc1cccnc1 ?
STAT1 blocker: -1; NF-kB neuron act: 7.7*; STAT3 inh: 3; APP 5'UTR act: 2; STAT3 activator: 104; STAT1 act: 100

Results for O=c1oc(-c2ccccc2)nc2sc3c(c12)CCCC3 ?
STAT1 blocker: -39; NF-kB neuron act: 6.1*; STAT3 inh: -12; APP 5'UTR act: 48; STAT3 activator: 110; STAT1 act: 136*

Results for Cn1cc(Br)c(C(=O)NC2C3CC4CC(C3)CC2C4)n1 (stereo not drawn) ?
STAT1 blocker: -51; NF-kB neuron act: 1.1; STAT3 inh: -10; APP 5'UTR act: 14; STAT3 activator: 108; STAT1 act: 147*

Results for CCc1ccc(/C=C2\SC(=S)N(CCC(=O)N3CCN(C)CC3)C2=O)cc1 ?
STAT1 blocker: -7; NF-kB neuron act: 3.3*; STAT3 inh: 12; APP 5'UTR act: -9; STAT3 activator: 99; STAT1 act: 106

What do the screens show for `CCn1ccc(C(=O)Nc2ccccc2SC)n1`?
STAT1 blocker: -45; NF-kB neuron act: 1.5; STAT3 inh: 1; APP 5'UTR act: 37; STAT3 activator: 111; STAT1 act: 140*
